# HEK293 NFkB inh – inhibitors of the PMA/ionomycin-induced NF-kB reporter in HEK293 cells | HEK-293 NF-kB luciferase reporter, luminescence | hit rate 0.21% among 62,000 | inhibition, % at 3 µM;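 active = inhibition above the mean of all tested compounds plus 3 SD, cut at about 40% in these data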
#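 Signal: luciferase luminescence; Material: HEK-293 cells with stable firefly luciferase reporter driven by four HIV NF-kB elements; Probe or stimulus: PMA with ionomycin; Replication: tested once; Times: 1 h compound pretreatment, then 16 h stimulation at 37 °C, 5% CO2; Benchmarks: DMSO and 10 µM reference inhibitor; Evaluation: per-plate % inhibition versus controls.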
# D1 mod – allosterically modulates the human D1 dopamine receptor; P21728; HEK293 D1, CRE-luciferase, dopamine EC30 potentiation; actives deviate in either direction; B-score at 10 µM; hit rate 5.9% among 58,000; AID 641;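 active = luminescence count or its row- and column-corrected plate score outside the 99.7% band of the plate's sample wells, on either side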
# Htt clearance – mutant huntingtin protein clearance | HeLa Exon1htt(103Q)mCFP, aggregate imaging; zero = plate's median compound well | inhibition, % at 1.5 µM | hit rate 0.42% among 47,000;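 active = inhibition of aggregate fluorescence above about 70%, also judged a hit by eye on the cell image, limit read from the data, passing the limit was not always enough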;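 also: cells exposed to compound for three days before fixation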
# Jurkat viability – cytotoxicity toward Jurkat cells; Jurkat E6.1 viability, ATP luminescence, 48 h; inhibition, % at 4 µM; hit rate 1.2% among 56,000; AID 463;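 active = inhibition above the mean inhibition of all tested compounds plus 3 SD, cut at about 28% in these data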
# M1 ag – M1 muscarinic receptor agonism; CHO-M1 cells, Fluo-4 calcium fluorescence, agonist mode; stronger effect = higher value; B-score at 10 µM; hit rate 3% among 64,000;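 active = fluorescence rise, raw or as B-score row- and column-corrected plate score, outside the 99.7% band of its plate's samples, either direction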
# M1 antag – blocks the rat M1 muscarinic receptor response to acetylcholine | P08482 | CHO-M1 cells, Fluo-4 calcium, ACh EC80 antagonist mode; stronger effect = lower value | B-score at 10 µM | hit rate 3.4% among 64,000 | AID 628;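 active = calcium fluorescence response, raw or row-and-column corrected B-score, differing from the plate sample mean either way at a set confidence level, mostly lower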
# Target sequence (P08482 whole entry, looked up): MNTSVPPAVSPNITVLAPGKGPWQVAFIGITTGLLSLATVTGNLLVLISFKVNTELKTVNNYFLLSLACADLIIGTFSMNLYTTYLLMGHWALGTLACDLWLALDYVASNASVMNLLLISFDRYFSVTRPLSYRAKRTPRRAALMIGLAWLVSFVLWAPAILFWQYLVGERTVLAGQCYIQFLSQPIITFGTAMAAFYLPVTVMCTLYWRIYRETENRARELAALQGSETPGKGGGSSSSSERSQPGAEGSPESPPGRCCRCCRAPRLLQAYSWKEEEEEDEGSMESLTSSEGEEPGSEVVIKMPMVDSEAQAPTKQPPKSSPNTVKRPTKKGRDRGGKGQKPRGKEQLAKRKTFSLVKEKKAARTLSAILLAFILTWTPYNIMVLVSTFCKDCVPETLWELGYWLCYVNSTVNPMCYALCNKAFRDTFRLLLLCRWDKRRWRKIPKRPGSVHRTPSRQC
# D1 mod confirm – D1 receptor (human) allosteric modulation, confirmed; luminescence at 10 µM; HEK293 D1 CRE-luciferase, dopamine EC30 potentiation; stronger effect = higher value; hit rate 88% among 2,200; shares compounds with D1 mod;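 active = luminescence in either of two replicates above the same-plate mean plus 3 SD of the low-dose dopamine control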
# D1 no dopamine – secondary test of D1 modulators: activity without dopamine | shares compounds with D1 mod | HEK293 D1 CRE-luciferase, luminescence, no dopamine; stronger effect = higher value | luminescence at 10 µM | hit rate 0.8% among 1,900 | AID 646; in the data active = luminescence above about 3900
# Isoprot counter – isoproterenol response counter-screen activity for D1 modulators; shares compounds with D1 mod; HEK293 D1 CRE-luciferase, isoproterenol EC30 counter-screen; stronger effect = higher value; luminescence at 10 µM; hit rate 63% among 2,200; AID 647;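 active = luminescence in either replicate above plate mean of wells with a partly effective reference agonist dose plus 3 SD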;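 also: isoproterenol raises cAMP through native beta-adrenoceptor Gs so signal bypasses D1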
# Hits are given with their value; – = inactive; ? = inconclusive; · = not tested or not shown. In the library only some 9.5% were active in any assay of this set; here they are far more common.
SMILES,HEK293 NFkB inh,D1 mod,Htt clearance,Jurkat viability,M1 ag,M1 antag,D1 mod confirm,D1 no dopamine,Isoprot counter
CCC(C)(C)n1nnnc1CN1CCN(C(c2ccccc2)c2ccccc2)CC1,·,·,–,·,·,·,·,·,·
COc1ccc(NC(=O)c2nc[nH]c2C(=O)Nc2ccccc2C)cc1,–,7.5,·,–,–,–,14740,–,3268
CN=C1SC(CC(=O)Nc2ccccc2F)C(=O)N1C (stereo unspecified),–,–,·,–,–,–,·,·,·
C/C=C/Cn1c(N2CCCCCC2)nc2c1c(=O)[nH]c(=O)n2C,–,15,·,–,–,–,16408,–,5480
CCCN(CCC)C(=O)CC(c1ccccc1)c1cc(Br)ccc1O (stereo unspecified),·,·,–,·,·,·,·,·,·
CCOC(=O)c1c(NC(=O)c2cccs2)sc(C)c1CC,–,3.8,–,–,·,·,10804,–,–
COC(=O)c1sc2ccccc2c1C(=O)OC,–,10,–,–,–,–,9140,–,–
O=C(NC1CCCCC1)Sc1ccc(Cl)cc1,–,–,·,–,–,–,·,·,·
N#Cc1nc(-c2ccccc2F)oc1NCc1cccc2c1OCO2,–,21,–,–,–,–,21008,–,6516
C=CCSc1nc2sc(C)c(C)c2c(=O)n1CC=C,·,·,–,·,·,·,·,·,·
Cc1c(S(=O)(=O)Nc2cccc(Cl)c2)c(=O)n(C)c(=O)n1C,–,2.7,·,–,–,–,–,–,–
CN=C1SC(CC(=O)Nc2sc(C)c(C)c2C(=O)OC)C(=O)N1C (stereo unspecified),–,3.4,·,–,–,–,8820,–,3312
O=C(c1ccccc1)N1CCN2C(=O)c3ccccc3C12c1ccc(Cl)cc1 (stereo unspecified),·,·,–,·,·,·,·,·,·
O=C(Nc1ccc(N2CCN(Cc3ccccc3)CC2)cc1)c1cccnc1,–,–,–,–,–,–,·,·,·
CC(=O)C1=C(C)NC(SCC(=O)c2ccc(F)cc2)=C(C#N)C1c1ccco1 (stereo unspecified),–,5.5,–,–,–,–,3664,–,–
COc1ccc(N2CCN(CCNC(=O)CCCn3c(=O)[nH]c4cc(Cl)ccc4c3=O)CC2)cc1,–,–,·,·,–,–,·,·,·
CCOC(=O)c1c(CC(C)C)csc1NC=O,–,17,?,–,–,–,12684,–,4296
Cc1nc(-c2coc3c(CN(C)C)c(O)ccc3c2=O)cs1,·,·,–,·,·,·,·,·,·
Cc1ccc(S(=O)(=O)NCCCOC(=O)Nc2ccncc2)cc1,–,–,–,–,–,–,·,·,·
CCCCN(C)C(=O)c1cn(CC)c2ccc(S(=O)(=O)N(C)C)cc2c1=O,–,3,·,–,–,–,–,–,–
COc1ccc(-c2cc(C(=O)NCc3ccccc3)no2)cc1OC,–,4.6,·,–,–,–,10196,·,3320
COc1ccc(C2(C)NC(=O)N(Cc3cc(Cl)cc4c3OCOC4)C2=O)cc1OC (stereo unspecified),–,10,·,–,–,–,22312,–,5968
Cc1ccc(-n2ncc(C#N)c2/N=C/N2CCOCC2)cc1,–,14,–,–,–,–,14372,–,4340
CN(Cc1ccccc1)c1nc2c(c(=O)[nH]c(=O)n2C)n1C,–,–,·,–,–,–,·,·,·
COc1ccc(CNC(=O)CCCCCn2c(SCC#N)nc3cc4c(cc3c2=O)OCO4)cc1,–,–,·,·,–,–,·,·,·
SMILES,HEK293 NFkB inh,D1 mod,Htt clearance,Jurkat viability,M1 ag,M1 antag,D1 mod confirm,D1 no dopamine,Isoprot counter
NC(=O)c1cc2ccc(O)cc2oc1=Nc1ccccc1,–,5.1,·,–,–,–,–,–,–
O=C(Cn1c(CC(=O)N2CCCC2)nc2ccccc21)NCc1ccccc1,–,–,·,–,–,–,·,·,·
Cc1ccc(Nc2nc(N)nc(CSc3nnnn3-c3ccccc3)n2)cc1,–,7.1,–,–,–,–,9096,·,–
COc1cccc(-c2nc(-c3ccccn3)no2)c1,·,·,–,·,·,·,·,·,·
Cn1cc(Cl)c(C(=O)OCC(=O)Nc2nc(-c3ccc(Br)cc3)cs2)n1,·,·,–,·,·,·,·,·,·
c1ccc(-n2ncc3c(NCCCN4CCOCC4)ncnc32)cc1,–,–,–,–,–,–,·,·,·

# Source: PubChem (several laboratories)
